Reference: the M2OR odorant receptor database

biological target: T1, OR51B5 (Homo sapiens) (UniProt Q9H339); conditions: stereoisomer not certain
T1 sequence (whole entry): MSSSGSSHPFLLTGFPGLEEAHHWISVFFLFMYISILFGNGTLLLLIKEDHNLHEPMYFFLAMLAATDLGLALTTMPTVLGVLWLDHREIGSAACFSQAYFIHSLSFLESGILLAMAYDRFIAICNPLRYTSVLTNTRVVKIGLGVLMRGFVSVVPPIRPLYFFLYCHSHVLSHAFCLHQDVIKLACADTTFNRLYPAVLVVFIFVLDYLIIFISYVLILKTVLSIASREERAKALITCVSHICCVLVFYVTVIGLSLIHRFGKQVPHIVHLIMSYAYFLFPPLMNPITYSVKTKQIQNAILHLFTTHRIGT
Method in brief: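 Each receptor–molecule pair is labelled responsive or non-responsive (inactive) according to whether the original authors judged the measured signal statistically different from baseline. The data were taken from the main text and supplementary material of published papers and checked for typos and inconsistencies. Assay methods differed by source, with transient luciferase assays in mammalian cell lines being common.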
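Also: active if original authors judged signal statistically different from baseline.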

Odorant receptor agonist call, inactive:
CCCCCCCCCCCCCCCCCC(=O)OCC, CC(C=O)Cc1ccc(C(C)(C)C)cc1 (centres undefined), COc1ccc2[nH]cc(CCNC(C)=O)c2c1, CCCCCCCCCCCCO, CCCCCCCC(=O)OC, CC1=CCC2CC1C2(C)C (centres undefined), CCC(=O)O, CCCCCCCCCC(=O)OC, CCCCCCCCCCCC(=O)OCC, CCC(C)CO (centres undefined), CCCCCCCCCCCC(=O)OC, CCCCCCCCCCCCCCC(=O)O, CCCCOCC(C)O (centres undefined), CCCCCCCCCCCCCC(=O)O, CCCCCCCCCCCCCCCC(=O)OCC, CCCCCCCCCC(=O)OCC, CCCCCCCC(=O)OCC, CCCC(=O)CC, C=C(C)C1CC=C(C)CC1 (centres undefined), CC(O)C(=O)[O-].[H+] (centres undefined), Cc1ccc(C(C)C)cc1, CCCCCCCCCCCCCCCC(=O)[O-].[H+], Cc1cccc(C)c1C, CCCCCCCCCCCCCC(=O)OCC, CCCCCCCCCCCCCCCCCC(=O)[O-].[H+], CCCO, CCCCC(=O)C(C)=O, CCCCCCCCCCCCCC(=O)OC, CCCCCCC(=O)[O-].[H+]
